Assays:
[1] = Dissociation constant, pKa of the compound; format: physicochemical
Gallus gallus [2] = organism: Gallus gallus; assay: Effect on reduced chicken lysozyme folding activity assessed as maximal activity at 15 mM at pH 7; design: scale not given: the % may be the effect or the level left
Outline: (§1)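 Denatured reduced lysozyme diluted 100-fold to 7 µM into deoxygenated 0.1 M Bis–Tris propane pH 7.0, 1 mM EDTA, 0.5 M GdnHCl, 0.2 mM GSSG plus aromatic thiol, 25 °C. Timed aliquots assayed for lytic activity on M. lysodeikticus (decrease in 450 nm scattering over 2 min). Fit to y=A(1−e^−kt), A = maximal %activity; at least seven independent assays on separate days.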

Gallus gallus [3] = organism: Gallus gallus; assay: Effect on reduced chicken lysozyme folding activity assessed as maximal activity at 8 mM at pH 6; design: scale not given: the % may be the effect or the level left
Outline: (§2)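 Denatured reduced lysozyme (DTE-reduced in 6 M GdnHCl, desalted) diluted 100-fold to 7 µM (0.1 mg/mL) into deoxygenated 0.1 M Bis–Tris pH 6.0, 1 mM EDTA, 0.5 M GdnHCl, 0.2 mM GSSG plus aromatic thiol, 25 °C. Aliquots assayed over time by lysis of M. lysodeikticus (450 nm light scattering, 2 min slope). Curves fit to y=A(1−e^−kt), A = maximal %activity; at least four assays on separate days, standard deviation.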

Gallus gallus [4] = organism: Gallus gallus; assay: Effect on reduced chicken lysozyme folding activity assessed as maximal activity at 8 mM at pH 7; design: scale not given: the % may be the effect or the level left; outline: as §1
Gallus gallus [5] = organism: Gallus gallus; assay: Effect on reduced chicken lysozyme folding activity assessed as maximal activity at 15 mM at pH 6; design: scale not given: the % may be the effect or the level left; outline: as §2
Gallus gallus [6] = organism: Gallus gallus; assay: Effect on reduced chicken lysozyme folding activity assessed as maximal activity at 20 mM at pH 7; design: scale not given: the % may be the effect or the level left; outline: as §1
Gallus gallus [7] = organism: Gallus gallus; assay: Effect on reduced chicken lysozyme folding activity assessed as maximal activity at 20 mM at pH 6; design: scale not given: the % may be the effect or the level left; outline: as §2

Row | SMILES | Activity (Gallus gallus [3]) [%] | Activity (Gallus gallus [4]) [%] | Activity (Gallus gallus [5]) [%] | pKa [1] | Activity (Gallus gallus [2]) [%] | Activity (Gallus gallus [6]) [%] | Activity (Gallus gallus [7]) [%]
1 | O=P(O)(O)Cc1ccc(S)cc1 | 67 | – | – | 6.6 | 67 | – | –
2 | O=C(O)Cc1ccc(S)cc1 | 16 | 45 | – | – | – | – | –
3 | C[N+](C)(C)Cc1ccc(S)cc1 | – | – | – | 5.5 | – | 72 | 85

Second part, led by results:

Row | Activity (Gallus gallus [3]) [%] | Activity (Gallus gallus [4]) [%] | Activity (Gallus gallus [5]) [%] | SMILES | pKa [1] | Activity (Gallus gallus [2]) [%] | Activity (Gallus gallus [6]) [%] | Activity (Gallus gallus [7]) [%]
4 | 60 | 70 | – | O=C(O)c1ccc(S)cc1 | 5.95 | – | – | –
5 | – | – | 50 | O=S(=O)(O)c1ccc(S)cc1 | 5.7 | – | 62 | –

From ChEMBL document CHEMBL1141642, “Rate enhancement of the oxidative folding of lysozyme by the use of aromatic thiol containing redox buffers” (Bioorg Med Chem, 2008)
